# Assay results of several laboratories.
# Lines come from different studies, so protocols differ.
# Target: Tyrosine-protein kinase TXK (TXK, Homo sapiens, UniProt P42681)
# Residues used in one study (P42681 1-527): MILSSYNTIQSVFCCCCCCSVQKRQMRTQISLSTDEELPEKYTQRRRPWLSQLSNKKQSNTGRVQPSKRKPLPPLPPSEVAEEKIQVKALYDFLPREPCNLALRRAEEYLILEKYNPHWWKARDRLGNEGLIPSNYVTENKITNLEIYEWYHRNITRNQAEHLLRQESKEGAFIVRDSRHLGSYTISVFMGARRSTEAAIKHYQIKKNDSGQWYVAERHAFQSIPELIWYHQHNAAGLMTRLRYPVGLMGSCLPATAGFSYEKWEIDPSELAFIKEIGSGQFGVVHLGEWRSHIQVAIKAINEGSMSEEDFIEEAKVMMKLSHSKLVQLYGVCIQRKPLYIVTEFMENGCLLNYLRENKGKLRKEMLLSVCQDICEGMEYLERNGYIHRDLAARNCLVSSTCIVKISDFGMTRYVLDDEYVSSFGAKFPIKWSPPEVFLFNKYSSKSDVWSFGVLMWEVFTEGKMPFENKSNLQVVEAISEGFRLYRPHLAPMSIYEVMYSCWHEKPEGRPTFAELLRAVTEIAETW
SMILES,assay,setting,remaining binding [%]
CC1=C(C#N)[C@@H](c2ccc3[nH]nc(C)c3c2)C(C#N)=C(c2ccc(Cl)cc2)N1,"binding, competition with immobilised ligand",1 µM,88.1
CCN1CCN(Cc2ccc(C(=O)Nc3ccc(C)c(Oc4ccc5c(c4)CC(=O)N5)c3)cc2C(F)(F)F)CC1,"binding, competition with immobilised ligand",1 µM,100
O=C(Nc1c[nH]nc1C(=O)NC1CCNCC1)c1cc(F)cc(F)c1,"binding, competition with immobilised ligand",1 µM,100
C[C@@H](c1cccc(C#N)c1)n1cc(Cl)cc(C(N)=O)c1=N,"binding, competition with immobilised ligand",1 µM,68
O=C(c1ccc(Nc2ncc(Cl)c(-c3ccc(Cl)s3)n2)cc1)N1CCC(N2CCCC2)CC1,"binding, competition with immobilised ligand",1 µM,80
Cc1nc(N2CC[C@@H](O)C2)ncc1-c1cc(C(F)(F)F)cc2[nH]ncc12,"binding, competition with immobilised ligand",1 µM,100
CN(C)c1ncc(F)c(-c2cnn3ncccc23)n1,binding,1 µM,100
Cc1cnc(Nc2ccc(C(=O)N3CCC(N4CCCC4)CC3)cc2)nc1-c1cc2ccccc2s1,"binding, competition with immobilised ligand",1 µM,59
N[C@H]1CCN(c2nccc(-c3cnn4ncccc34)n2)C1,binding,1 µM,100
C=CC(=O)N1CCC(C(=O)NCC(=O)N2CCN(c3nc(-c4cnc(N)nc4C(F)F)nc(N4CCOCC4)n3)CC2)CC1,"binding, competition with immobilised ligand",1 µM,100
c1cncc(-c2cccc(Nc3nccc(NC4CCCCC4)n3)c2)c1,"binding, competition with immobilised ligand",10 µM,20
C[C@@H]1CCN(c2nccc(-c3cnn4ncccc34)n2)C1,binding,1 µM,100
CCS(=O)(=O)c1cc2cc(C[C@@](O)(CC(C)(C)c3ccc(F)cc3C(N)=O)C(F)(F)F)[nH]c2cn1,"cell-free assay, competition with immobilised ligand",1 µM,97
COc1cnc(Nc2cccc(S(N)(=O)=O)c2)nc1N1CCN(c2ccccc2)CC1,"binding, competition with immobilised ligand",1 µM,100
C[C@@H](c1ccc(-n2cnc3c(N)ncnc32)cc1)N1CCc2nn(C)c(Cc3ccccc3)c2C1=O,"binding, competition with immobilised ligand",0.1 µM,73
C[C@H](NC(=O)c1cnc2n1[C@](C)(Cc1ccc(C#N)cc1)C(=O)N2c1cc(Cl)c(F)c(Cl)c1)C(=O)NC1(c2ccccn2)CC1,"binding, competition with immobilised ligand",1 µM,90
COc1ccnn2ncc(-c3ccnc(N(C)C)n3)c12,binding,1 µM,100
Cc1c(NC(=O)c2cc(C(N)=O)nc3cc(F)ccc23)c(C(F)(F)F)nn1Cc1ccc(C(C)(C)C)cc1,"cell-free assay, competition with immobilised ligand",1 µM,100
CN(CCCC(F)(F)F)c1nccc(-c2cnn3ncccc23)n1,binding,1 µM,87
O=C(c1ccc(Nc2ncc(Cl)c(-c3cc4ccccc4s3)n2)cc1)N1CCC(N2CCCC2)CC1,"binding, competition with immobilised ligand",1 µM,71
CN(C)c1nccc(-c2cnn3ncccc23)n1,binding,1 µM,100
CC(=O)c1c(NS(C)(=O)=O)c2cc(-c3ccc(Cl)cc3)c(-c3ccc(Cl)cc3Cl)nc2n(C)c1=O,"cell-free assay, competition with immobilised ligand",1 µM,100
